Screening data from PubChem BioAssay.
PMI act – activators of human phosphomannose isomerase; purified human PMI, coupled resazurin fluorescence, 20 min; hits give high values; 1 = vehicle control, 0 substrate-free wells; hit rate 0.005% among 190,000; activation factor at 20 µM; P34949;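 active means activation factor of 2 or more at 20 µM, relative to plate controls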
Target sequence (P34949 whole entry, looked up): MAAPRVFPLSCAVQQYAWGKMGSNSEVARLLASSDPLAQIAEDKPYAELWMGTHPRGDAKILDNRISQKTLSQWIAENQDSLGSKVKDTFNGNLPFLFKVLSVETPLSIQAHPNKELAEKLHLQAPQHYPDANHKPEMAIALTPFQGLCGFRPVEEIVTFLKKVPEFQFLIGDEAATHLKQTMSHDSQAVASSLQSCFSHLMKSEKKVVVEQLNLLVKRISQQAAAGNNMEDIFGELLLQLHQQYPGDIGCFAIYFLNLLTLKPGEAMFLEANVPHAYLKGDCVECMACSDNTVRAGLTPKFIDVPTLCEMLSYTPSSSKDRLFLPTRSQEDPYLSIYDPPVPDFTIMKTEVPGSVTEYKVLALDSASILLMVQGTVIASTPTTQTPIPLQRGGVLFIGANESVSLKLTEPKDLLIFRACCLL
PMI act satM6P – increases human PMI activity with near-saturating mannose 6-phosphate; P34949; coupled PMI enzyme assay, resazurin fluorescence, 20 min; hits give high values; 1 = untreated enzyme, 0 = substrate-free blank; activation factor at 20 µM; hit rate 0.34% among 190,000;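 active means activation factor of 2 or more at 20 µM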
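test system = human PMI in coupled enzyme assay | medium = HEPES-buffered pH 7.4 with magnesium and detergent | also added = 1.0 mM mannose-6-phosphate substrate with 0.22 mM NADP+ | compound = 20 µM single dose | times = 20 min incubation at room temperature | measured by = resorufin fluorescence (Ex 544/Em 590 nm) from resazurin via diaphorase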
ABCB1 block – blocks JC-1 efflux by human ABCB1 transporter. inhibition, % at 6.6 µM. P08183. CCRF-Adr cells, flow cytometry. AID 1326. hit rate 0.067% among 190,000; in the data active means inhibition above about 40%;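 further: higher value means more JC-1 retained so stronger ABCB1 efflux block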
ROMK mod – modulates human ROMK potassium channel activity; hit rate 2% among 130,000; B-score at 10 µM; Tet-inducible ROMK, thallium flux fluorescence; actives lie on both sides;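 active means signal ratio slope over the read window, or its plate-corrected B-score, at least 3 SD from the plate mean, either direction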;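 further: B-score of the F/F0 ratio slope over 7 to 12 s after thallium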
Target sequence (P48048 whole entry, looked up): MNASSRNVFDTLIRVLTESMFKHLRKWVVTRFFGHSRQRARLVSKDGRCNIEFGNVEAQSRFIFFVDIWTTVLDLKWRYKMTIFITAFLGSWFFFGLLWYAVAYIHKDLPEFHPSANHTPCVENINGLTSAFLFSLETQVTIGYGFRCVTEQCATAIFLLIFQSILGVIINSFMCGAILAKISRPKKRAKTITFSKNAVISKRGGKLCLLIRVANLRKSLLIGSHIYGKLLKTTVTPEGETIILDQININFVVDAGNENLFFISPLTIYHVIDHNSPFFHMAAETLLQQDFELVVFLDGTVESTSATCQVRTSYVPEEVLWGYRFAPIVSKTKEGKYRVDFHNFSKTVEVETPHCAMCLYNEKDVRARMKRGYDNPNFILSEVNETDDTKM
ABCG2 inh – inhibitors of human ABCG2 transporter, ABCB1 counter-screen; IgMXP3 cells, JC-1 efflux, flow cytometry; inhibition, % at 6.6 µM; Q9UNQ0; hit rate 0.1% among 190,000;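 active means inhibition above 80%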
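Measure – % inhibition of efflux relative to nicardipine and DMSO · Test system – ABCG2 IgMXP3 and barcoded ABCB1 CCRF-Adr cell mix · Control set – nicardipine as high control, DMSO as low control · Compound – one concentration, 6.6 µM final · Signal – flow cytometry of retained JC-1 fluorescence · Timing – 10 min exposure at 25 °C with rotation, no wash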
Cl transport mod – modulators of human KCC2 chloride dependent transport; KCC2 cells, thallium flux FluoZin-2 fluorescence; B-score of Tl+ flux slope (higher = more flux/activation; lower = inhibition) at 10 µM; hit rate 2.2% among 190,000; AID 1456;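 active means thallium flux slope and its plate-corrected score both differing from the plate sample mean at a set confidence after two filtering rounds, in either direction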;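 further: slope of fluorescence scaled to starting intensity during 10 to 20 s after thallium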
KCC2 sec1 – confirmation of human KCC2 transport modulators. hit rate 15% among 3,700. shares compounds with Cl transport mod. AID 1713. normalised thallium flux (F/F0 slope) at 10 µM. HEK293-KCC2, thallium flux, FluoZin2 fluorescence; hits give high values;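 active means thallium flux slope above the same plate's solvent-only control mean plus 3 SD; inconclusive means the two replicate wells disagree; inactive means no significant difference from solvent-only control wells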
KCC2 bumet counter – thallium flux despite bumetanide block in KCC2 cells, secondary assay 3 | shares compounds with Cl transport mod | HEK293-KCC2 + bumetanide/ouabain, thallium flux FluoZin2; hits give high values | normalized thallium flux at 10 µM | hit rate 49% among 3,700;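 active means thallium entry rate above the same plate's blocked-transporter control wells by more than 3 SD; inconclusive means the two repeat wells disagree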;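 further: raw slope of fluorescence over initial fluorescence between 10 and 20 s after thallium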
KCC2 sec2 – confirmation of human KCC2 transport modulators; HEK293-KCC2, thallium flux FluoZin2 fluorescence; actives lie on both sides; F/F0 rise rate, 10–20 s post-thallium; normalized thallium flux at 10 µM; hit rate 23% among 3,700; shares compounds with Cl transport mod;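 active means thallium flux slope more than 3 SD above or below the plate's solvent-only control mean, mostly below; inconclusive means the two repeat wells disagreed; inactive means no significant shift from solvent-only controls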
HEK counter1 – parental HEK flux effect, counter-screen | shares compounds with Cl transport mod | HEK293 parental cells, thallium flux FluoZin2, ouabain; baseline-ratio fluorescence slope, 10–20 s after thallium | thallium flux rate (normalised fluorescence) at 10 µM | hit rate 46% among 3,700 | AID 1716;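 active means thallium flux rate significantly above the same plate's solvent-only control wells, beyond their mean plus 3 SD; inconclusive means the two replicate wells gave conflicting results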
KCC2 ouabain – confirmation of human KCC2 modulators with ouabain. shares compounds with Cl transport mod. HEK293-KCC2, thallium flux FluoZin2 fluorescence; bidirectional: low = inhibitor, high = activator. raw Tl+ flux slope (below DMSO = inhibition, above = activation) at 10 µM. hit rate 48% among 3,700;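 active means thallium flux slope beyond 3 SD from same-plate DMSO control mean in most replicates, usually higher, sometimes lower; inconclusive means repeat tests gave conflicting results; inactive means no significant difference from controls in most replicates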;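 further: slope of initial-normalized fluorescence between seconds 10 and 20 after thallium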
HEK293 Tl flux2 – parental HEK flux effect, counter-screen 2 | shares compounds with Cl transport mod | HEK293 parental, thallium flux FluoZin-2 fluorescence slope | thallium flux slope at 10 µM | hit rate 33% among 3,700 | AID 1718;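 active means thallium flux slope above the same plate's solvent-control mean plus 3 SD in both duplicate wells; inconclusive means duplicate wells that disagreed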;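 further: run without ouabain in cells lacking the KCC2 cotransporter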
Of the large screens only hits and unclear results are named; the others gave an inactive call (follow-up assays come after a bar, where shown). In the library only some 3.3% were active in any assay of this set; here they are far more common.

O=C(/C=C/c1ccccc1)Nc1nnc(-c2ccco2)o1	Cl transport mod 2.79 | KCC2 sec1 inactive | KCC2 bumet counter 0.00833 | KCC2 sec2 inactive | HEK counter1 inconclusive | KCC2 ouabain inactive | HEK293 Tl flux2 inactive
Cc1nc2c(-c3ccccc3)c[nH]n2c(=O)c1Cc1ccccc1	Cl transport mod 16 | KCC2 sec1 inactive | KCC2 bumet counter 0.025 | KCC2 sec2 inactive | HEK counter1 0.02 | KCC2 ouabain 0.03 | HEK293 Tl flux2 0.019
Cc1ccc(/C=C2\SC(=S)N(CC3CCCO3)C2=O)o1 (centres undefined)	none (no result: PMI act, PMI act satM6P, ABCB1 block, ABCG2 inh)
CCCn1c(=S)[nH]c2cc(Cl)ccc21	Cl transport mod 55 (no result: PMI act, PMI act satM6P, ABCB1 block, ROMK mod, ABCG2 inh) | KCC2 sec1 0.042 | KCC2 bumet counter 0.088 | KCC2 sec2 0.049 | HEK counter1 0.047 | KCC2 ouabain 0.051 | HEK293 Tl flux2 0.045
COc1ccc(-c2nc(C)sc2CC(=O)O)cc1OC	none
Cc1ccc(-n2c(SCc3ccc(C(=O)O)cc3)nnc2-c2ccncc2)cc1	none (no result: PMI act, PMI act satM6P, ABCB1 block, ROMK mod, ABCG2 inh)
CCc1cc(C(=O)N2CCCC(CNC(=O)c3ccc(-c4ccccc4)cc3)C2)no1 (centres undefined)	none (no result: Cl transport mod) | KCC2 sec1 inactive | KCC2 bumet counter inactive | KCC2 sec2 0.028 | HEK counter1 inactive | KCC2 ouabain 0.014 | HEK293 Tl flux2 inactive
O=C(Cn1ccc2ccccc2c1=O)NCCC(=O)N1CCN(c2cccc(Cl)c2)CC1	Cl transport mod -2.8 | KCC2 sec1 inactive | KCC2 bumet counter inactive | KCC2 sec2 inactive | HEK counter1 inactive | KCC2 ouabain inconclusive | HEK293 Tl flux2 inactive
COc1cc(OC)c(C(=O)/C=C/c2ccccc2)c(O)c1O	Cl transport mod -1.5 (no result: PMI act, PMI act satM6P, ABCB1 block, ROMK mod, ABCG2 inh) | KCC2 sec1 inactive | KCC2 bumet counter inconclusive | KCC2 sec2 0.026 | HEK counter1 inactive | KCC2 ouabain inconclusive | HEK293 Tl flux2 inactive
Cc1c(NC(=O)CCCCCN2C(=O)C3C4C=CC(C4)C3C2=O)c(=O)n(-c2ccccc2)n1C (centres undefined)	none (no result: ROMK mod)
Cc1ccc(/C=C2\S/C(=N/S(=O)(=O)c3cccs3)NC2=O)cc1	Cl transport mod 5.7 (no result: PMI act, PMI act satM6P, ABCB1 block, ROMK mod, ABCG2 inh) | KCC2 sec1 inactive | KCC2 bumet counter 0.016 | KCC2 sec2 inactive | HEK counter1 0.014 | KCC2 ouabain inconclusive | HEK293 Tl flux2 0.016
O=C(Nc1cc(S(=O)(=O)Nc2ccc(Cl)cc2)ccc1O)c1ccc(S(=O)(=O)N2CCCCCC2)cc1	none
CCCCOc1ccc(-c2c(C#N)c(N)nc(SCC(N)=O)c2C#N)cc1	Cl transport mod -6.4 | KCC2 sec1 inactive | KCC2 bumet counter inactive | KCC2 sec2 inactive | HEK counter1 inactive | KCC2 ouabain 0.017 | HEK293 Tl flux2 inconclusive
O=C(CSc1nnc(COc2cccc3cccnc23)o1)c1ccc(F)cc1	none (no result: Cl transport mod) | KCC2 sec1 inactive | KCC2 bumet counter inactive | KCC2 sec2 inactive | HEK counter1 inactive | KCC2 ouabain 0.0151 | HEK293 Tl flux2 inactive
O=C(Nc1cccnc1)Nc1ccc2c(c1)OCO2	none (no result: Cl transport mod) | KCC2 sec1 inactive | KCC2 bumet counter inactive | KCC2 sec2 inactive | HEK counter1 inactive | KCC2 ouabain inactive | HEK293 Tl flux2 inactive
CCN(Cc1ccncc1)S(=O)(=O)c1ccc(C(C)=O)cc1	none (no result: ROMK mod)
Cc1ccc(-n2cc(-c3ccc([N+](=O)[O-])cc3)[nH]c2=S)c(C)c1	Cl transport mod 26 | KCC2 sec1 inconclusive | KCC2 bumet counter 0.099 | KCC2 sec2 0.077 | HEK counter1 0.086 | KCC2 ouabain 0.081 | HEK293 Tl flux2 0.055
Cc1[nH][nH]c(=O)c1C(c1c(C)[nH][nH]c1=O)c1cn(C)c2ccccc12	none
CCC1CCCCN1C(=O)CCc1nnc(Cc2cc(OC)ccc2OC)o1 (centres undefined)	none (no result: PMI act, PMI act satM6P, ABCB1 block, ROMK mod, ABCG2 inh)
CCOC(=O)N1CCC(NC(=O)Cn2ncc3ccccc32)CC1	none (no result: ROMK mod)
COC(=O)C1=C(C)N(CCCC(=O)O)C(=O)NC1c1cc2c(cc1[N+](=O)[O-])OCO2 (centres undefined)	Cl transport mod 3.7 | KCC2 sec1 inactive | KCC2 bumet counter inconclusive | KCC2 sec2 inactive | HEK counter1 inactive | KCC2 ouabain inactive | HEK293 Tl flux2 inactive
CC(=O)Oc1cc2c3c(c1)/C(=C1/SC(=S)NC1=O)C(=O)N3C(C)(C)C=C2C	Cl transport mod 11.6 (no result: PMI act, PMI act satM6P, ABCB1 block, ROMK mod, ABCG2 inh) | KCC2 sec1 inactive | KCC2 bumet counter 0.0621 | KCC2 sec2 inactive | HEK counter1 0.0169 | KCC2 ouabain inactive | HEK293 Tl flux2 inactive
Cc1cccc(N2CCN(C(=O)CCCn3c(=S)[nH]c4cc5c(cc4c3=O)OCO5)CC2)c1C	none (no result: Cl transport mod) | KCC2 sec1 inactive | KCC2 bumet counter 0.012 | KCC2 sec2 inactive | HEK counter1 inconclusive | KCC2 ouabain inconclusive | HEK293 Tl flux2 inconclusive
O=C(N/N=C/c1c(O)n(-c2ccccc2Cl)c(=O)c2ccccc12)C1COc2ccccc2O1 (centres undefined)	none (no result: ROMK mod)
S=c1[nH]nc(COc2ccccc2)n1/N=C/C=C/c1ccco1	Cl transport mod 16 (no result: PMI act, PMI act satM6P, ABCB1 block, ABCG2 inh) | KCC2 sec1 inactive | KCC2 bumet counter 0.05 | KCC2 sec2 inactive | HEK counter1 0.012 | KCC2 ouabain 0.028 | HEK293 Tl flux2 inconclusive
COc1cccc(CCc2nnc(CCC(=O)N3CCN(Cc4ccccn4)CC3)o2)c1	none
COC(=O)c1ccc(Nc2c([N+](=O)[O-])c(=O)oc3ccccc23)cc1	Cl transport mod -4.5 (no result: PMI act, PMI act satM6P, ABCB1 block, ABCG2 inh) | KCC2 sec1 inactive | KCC2 bumet counter inconclusive | KCC2 sec2 inactive | HEK counter1 inconclusive | KCC2 ouabain 0.027 | HEK293 Tl flux2 inconclusive
CC(=O)NCCOC(=O)Nc1cccnc1	Cl transport mod 7.2 | KCC2 sec1 inactive | KCC2 bumet counter inactive | KCC2 sec2 inconclusive | HEK counter1 inconclusive | KCC2 ouabain inactive | HEK293 Tl flux2 inactive
COc1ccc(N2CCN(CCCn3c(=S)[nH]c4ncccc4c3=O)CC2)cc1	Cl transport mod 8.9 | KCC2 sec1 inactive | KCC2 bumet counter 0.032 | KCC2 sec2 inactive | HEK counter1 0.02 | KCC2 ouabain 0.031 | HEK293 Tl flux2 0.018
Cn1c(=O)c2c(nc(SCC(=O)N3CCc4ccccc43)n2Cc2ccccc2)n(C)c1=O	none (no result: ABCB1 block, ROMK mod, ABCG2 inh, Cl transport mod)
CCOC(=O)c1c(NS(C)(=O)=O)sc2c1CCC(C)C2 (centres undefined)	Cl transport mod 22.6 | KCC2 sec1 0.0197 | KCC2 bumet counter 0.0586 | KCC2 sec2 inactive | HEK counter1 0.0275 | KCC2 ouabain 0.0524 | HEK293 Tl flux2 0.0136
CC(=O)Nc1cccc(C(=O)/C=C/c2ccc(/C=C/C(=O)c3cccc(NC(C)=O)c3)cc2)c1	none (no result: ROMK mod)
